Measured values taken from ChEMBL document CHEMBL1155454, “The pthaladyns: GTP competitive inhibitors of dynamin I and II GTPase derived from virtual screening” (J Med Chem, 2010).
The source made the active and inactive calls. The rule behind the calls is not given here.

Assays:
[1] = Inhibition of sheep brain dynamin 1 after 30 mins by malachite green method; design: species or system Ovis aries
Outline: (§1)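 Enzyme was endogenous dynamin I purified from sheep brain. GTPase activity was read by malachite green phosphate detection, with dynamin and lipid levels set for adequate optical response. Inhibition was also scored at single concentrations of 300 or 400 μM.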

Dynamin-1 = target: T1, Dynamin-1 (Rattus norvegicus, UniProt P21575); experiment: Inhibition of dynamin 1-mediated synaptic vesicle endocytosis in Sprague-Dawley rat synaptosomes assessed as uptake of FM 4-64 dye after 30 mins by automated acquisition and analysis system; format: subcellular, Brain
T1 sequence (P21575 whole entry): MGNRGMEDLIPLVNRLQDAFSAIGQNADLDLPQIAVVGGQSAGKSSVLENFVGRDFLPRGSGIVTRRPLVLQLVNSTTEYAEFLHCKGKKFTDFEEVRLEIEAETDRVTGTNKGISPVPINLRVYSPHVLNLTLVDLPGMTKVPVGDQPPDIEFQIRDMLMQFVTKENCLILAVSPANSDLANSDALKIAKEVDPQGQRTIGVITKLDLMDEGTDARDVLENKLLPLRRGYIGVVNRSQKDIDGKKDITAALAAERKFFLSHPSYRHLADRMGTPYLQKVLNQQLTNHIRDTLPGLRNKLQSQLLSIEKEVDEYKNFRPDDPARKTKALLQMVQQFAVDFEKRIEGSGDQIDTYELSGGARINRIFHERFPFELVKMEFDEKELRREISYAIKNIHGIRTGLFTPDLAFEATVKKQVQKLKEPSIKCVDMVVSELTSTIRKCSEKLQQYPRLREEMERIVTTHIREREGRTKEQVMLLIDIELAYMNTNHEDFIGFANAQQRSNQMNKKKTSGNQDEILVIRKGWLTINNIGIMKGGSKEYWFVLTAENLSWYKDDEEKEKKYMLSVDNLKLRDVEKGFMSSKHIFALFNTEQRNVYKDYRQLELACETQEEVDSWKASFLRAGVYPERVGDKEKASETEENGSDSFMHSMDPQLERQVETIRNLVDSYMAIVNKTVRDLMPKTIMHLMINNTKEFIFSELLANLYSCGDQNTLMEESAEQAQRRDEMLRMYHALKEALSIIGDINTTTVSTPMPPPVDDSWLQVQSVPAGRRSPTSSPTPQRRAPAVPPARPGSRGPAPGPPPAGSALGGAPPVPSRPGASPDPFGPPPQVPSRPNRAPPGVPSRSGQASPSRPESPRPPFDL
Outline: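 Rat brain nerve terminals (isolated synaptosomes) used for synaptic vesicle endocytosis. Endocytosis was tracked as change in uptake of the styryl dye FM4-64, an endocytic marker.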

Ovis aries [2] = species on record: Ovis aries; experiment: Inhibition of sheep brain dynamin 1 at 300 uM after 30 mins by malachite green method; outline: as §1
Ovis aries [3] = species on record: Ovis aries; experiment: Inhibition of sheep brain dynamin 1 at 400 uM after 30 mins by malachite green method; outline: as §1
Ovis aries [4] = species on record: Ovis aries; experiment: Competitive inhibition of dynamin 1 from sheep brain at 14 to 19 uM by Lineweaver-Burke plot
Outline: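 Dynamin I GTPase purified from sheep brain, read by malachite green phosphate release. Michaelis-Menten kinetics with inhibitor at 14, 15, 16, 17, 18 and 19 μM and Mg2+·GTP substrate at 60-200 μM. Double-reciprocal (Lineweaver-Burke) plot of reaction velocity against substrate. Four independent experiments, each in triplicate; mean ± SEM.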

Dynamin-2 [5] = target: T2, Dynamin-2 (Homo sapiens, UniProt P50570); experiment: Inhibition of recombinant dynamin 2 expressed in Sf9 cells after 30 mins by malachite green method
T2 sequence (P50570 whole entry): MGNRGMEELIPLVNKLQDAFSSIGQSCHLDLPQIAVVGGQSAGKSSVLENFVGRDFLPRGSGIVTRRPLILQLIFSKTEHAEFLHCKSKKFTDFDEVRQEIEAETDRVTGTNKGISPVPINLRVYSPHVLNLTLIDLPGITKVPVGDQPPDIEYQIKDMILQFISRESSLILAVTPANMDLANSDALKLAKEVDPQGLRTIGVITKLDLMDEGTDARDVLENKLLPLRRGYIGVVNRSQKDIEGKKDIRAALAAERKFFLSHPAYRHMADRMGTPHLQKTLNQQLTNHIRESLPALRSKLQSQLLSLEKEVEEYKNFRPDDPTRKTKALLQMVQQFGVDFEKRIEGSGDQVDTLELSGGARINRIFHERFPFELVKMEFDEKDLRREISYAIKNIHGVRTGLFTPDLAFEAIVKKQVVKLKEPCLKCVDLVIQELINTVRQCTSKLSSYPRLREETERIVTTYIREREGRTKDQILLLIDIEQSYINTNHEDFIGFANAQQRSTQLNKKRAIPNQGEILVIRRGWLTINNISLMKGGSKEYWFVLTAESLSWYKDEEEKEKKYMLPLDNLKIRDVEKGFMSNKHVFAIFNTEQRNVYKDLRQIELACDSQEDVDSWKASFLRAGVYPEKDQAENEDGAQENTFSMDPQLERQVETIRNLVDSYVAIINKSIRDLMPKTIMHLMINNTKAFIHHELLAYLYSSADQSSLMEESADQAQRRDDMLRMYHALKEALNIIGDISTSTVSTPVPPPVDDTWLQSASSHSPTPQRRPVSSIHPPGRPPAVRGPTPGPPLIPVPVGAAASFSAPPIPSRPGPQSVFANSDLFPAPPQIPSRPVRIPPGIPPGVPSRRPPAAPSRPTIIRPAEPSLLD

Dynamin-2 [6] = target: T2, Dynamin-2; experiment: Inhibition of dynamin 2-mediated receptor-induced endocytosis in human U2OS cells assessed as uptake of Tf-TxR dye after 30 mins by automated acquisition and analysis system; format: cell-based

| SMILES | IC50 [1] | inhibition (Ovis aries [3]) | further results |
| --- | --- | --- | --- |
| CCOC(=O)c1ccc(N2C(=O)c3ccc(C(=O)Nc4cc(Cl)ccc4C(=O)O)cc3C2=O)cc1 | – | – | inhibition (Ovis aries [2]): 50% |
| O=C(Nc1cc(Cl)ccc1C(=O)O)c1ccc2c(c1)C(=O)N(CCc1ccccc1)C2=O | – | inactive | – |
| O=C(Nc1cc(Cl)ccc1C(=O)O)c1ccc2c(c1)C(=O)N(c1cccc(O)c1)C2=O | – | inactive | – |
| O=C(Nc1cc(Cl)ccc1C(=O)O)c1ccc2c(c1)C(=O)N(c1cccc([N+](=O)[O-])c1)C2=O | 17.4 µM | – | Activity (Ovis aries [4]): Active; IC50 (Dynamin-1; read-out: IC50): 12.9 µM |
| Nc1cccc(N2C(=O)c3ccc(C(=O)Nc4cc(Cl)ccc4C(=O)O)cc3C2=O)c1 | 94 µM | – | – |
| COc1ccc(CN2C(=O)c3ccc(C(=O)Nc4cc(Cl)ccc4C(=O)O)cc3C2=O)cc1 | – | inactive | – |
| O=C(Nc1cc(Cl)ccc1C(=O)O)c1ccc2c(c1)C(=O)N(C1CCCc3ccccc31)C2=O (centres undefined) | – | inactive | – |
| O=C(Nc1cc(Cl)ccc1C(=O)O)c1ccc2c(c1)C(=O)N(CCCCc1ccccc1)C2=O | – | inactive | – |
| Nc1ccc(N2C(=O)c3ccc(C(=O)Nc4cc(Cl)ccc4C(=O)O)cc3C2=O)cc1 | – | inactive | – |
| O=C(Nc1cc(Cl)ccc1C(=O)O)c1ccc2c(c1)C(=O)N(c1ccccc1O)C2=O | 61 µM | – | IC50 (Dynamin-1; read-out: IC50): 119 µM |
| O=C(O)Cc1ccc(N2C(=O)c3ccc(C(=O)Nc4cc(Cl)ccc4C(=O)O)cc3C2=O)cc1 | 95.5 µM | – | – |
| O=C(Nc1cc(Cl)ccc1C(=O)O)c1ccc2c(c1)C(=O)N(c1ccccc1CO)C2=O | – | inactive | – |
| COc1ccc(N2C(=O)c3ccc(C(=O)Nc4cc(Cl)ccc4C(=O)O)cc3C2=O)cc1 | 78 µM | – | – |
| O=C(Nc1cc(Cl)ccc1C(=O)O)c1ccc2c(c1)C(=O)N(c1ccc([N+](=O)[O-])cc1)C2=O | 16.6 µM | – | – |
| CC(C)(C)c1ccc(N2C(=O)c3ccc(C(=O)Nc4cc(Cl)ccc4C(=O)O)cc3C2=O)cc1 | 112 µM | – | – |
| O=C(O)c1ccc(N2C(=O)c3ccc(C(=O)Nc4cc(Cl)ccc4C(=O)O)cc3C2=O)cc1 | 95 µM | – | – |

Now from value to compound, other results behind:

| IC50 [1] | inhibition (Ovis aries [3]) | SMILES | further results |
| --- | --- | --- | --- |
| 4.58 µM | – | O=C(Nc1cc(Cl)ccc1C(=O)O)c1ccc2c(c1)C(=O)N(c1ccc(CO)cc1)C2=O | IC50 (Dynamin-1; read-out: IC50): 690 µM |
| 111 µM | – | O=C(Nc1cc(Cl)ccc1C(=O)O)c1ccc2c(c1)C(=O)N(c1cccc(CO)c1)C2=O | – |
| 104 µM | – | O=C(O)CCc1ccc(N2C(=O)c3ccc(C(=O)Nc4cc(Cl)ccc4C(=O)O)cc3C2=O)cc1 | – |
| 84 µM | – | O=C(Nc1cc(Cl)ccc1C(=O)O)c1ccc2c(c1)C(=O)N(Cc1cccnc1)C2=O | – |
| – | inactive | COc1cccc(N2C(=O)c3ccc(C(=O)Nc4cc(Cl)ccc4C(=O)O)cc3C2=O)c1 | – |
| 184 µM | – | O=C(Nc1cc(Cl)ccc1C(=O)O)c1ccc2c(c1)C(=O)N(c1ccccc1C(=O)O)C2=O | – |
| – | inactive | Cc1cccc(C)c1N1C(=O)c2ccc(C(=O)Nc3cc(Cl)ccc3C(=O)O)cc2C1=O | – |
| – | inactive | O=C(Nc1cc(Cl)ccc1C(=O)O)c1ccc2c(c1)C(=O)N(Cc1ccccc1)C2=O | – |
| – | inactive | CSc1ccc(N2C(=O)c3ccc(C(=O)Nc4cc(Cl)ccc4C(=O)O)cc3C2=O)cc1 | – |
| 267 µM | – | O=C(Nc1cc(Cl)ccc1C(=O)O)c1ccc2c(c1)C(=O)N(c1ccc(C(=O)O)c(O)c1)C2=O | – |
| 39.8 µM | – | O=C(Nc1cc(Cl)ccc1C(=O)O)c1ccc2c(c1)C(=O)N(c1ccc(O)cc1)C2=O | IC50 (Dynamin-2 [5]): 114 µM; IC50 (Dynamin-2 [6]): Not Active; IC50 (Dynamin-1): Not Active |
| > 400 µM | 40% | O=C(Nc1cc(Cl)ccc1C(=O)O)c1ccc2c(c1)C(=O)N(c1ccccc1-c1ccccc1)C2=O | – |
| – | inactive | O=C(Nc1cc(Cl)ccc1C(=O)O)c1ccc2c(c1)C(=O)N(c1ccccc1)C2=O | – |
| – | inactive | O=C(Nc1cc(Cl)ccc1C(=O)O)c1ccc2c(c1)C(=O)N(c1cccc3ccccc13)C2=O | – |
| 311 µM | – | Nc1ccccc1N1C(=O)c2ccc(C(=O)Nc3cc(Cl)ccc3C(=O)O)cc2C1=O | – |
